Measured values: ChEMBL document CHEMBL1122579, “Synthesis and biological activity of nucleosides and nucleotides related to the antitumor agent 2-beta-D-ribofuranosylthiazole-4-carboxamide” (J Med Chem, 1984)

Experiments:
Mus musculus [1] = assay: Mice were inoculated intraperitoneally with L1210 leukemia cells and the change in body weight of the mice with the compound was evaluated at a dose of 50 mg/kg; type: functional; details: route intraperitoneal
Summary of the method: (§1)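 Mice received intraperitoneally implanted L1210 leukemia, with groups of six treated mice and 36 untreated controls. Compound was given intraperitoneally on days 1-5. Body weight change was the average weight on day 5 minus the average on day 1, in grams. Median life span and % ILS were recorded against the untreated controls.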

Mus musculus [2] = assay: Mice were inoculated intraperitoneally with L1210 leukemia cells and the percentage ILS of the mice with the compound was evaluated at a dose of 200 mg/kg; type: functional; details: L1210, ip, route intraperitoneal
Summary of the method: (§2)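 Mice implanted ip with L1210 leukemia, in groups of six, with 36 untreated controls. Drug given ip on days 1-5 at 50-800 mg/kg. Endpoint was median life span in days, with percent increase in life span (ILS) relative to untreated controls. Body weight change was taken as day 5 minus day 1 average weight.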

Mus musculus [3] = assay: Mice were inoculated intraperitoneally with L1210 leukemia cells and the median life span of the mice with the compound was evaluated at a dose of 200 mg/kg; type: functional; details: route intraperitoneal; summary of the method: as §2
Mus musculus [4] = assay: Mice were inoculated intraperitoneally with L1210 leukemia cells and the percentage ILS of the mice with the compound was evaluated at a dose of 50 mg/kg; type: functional; details: L1210, ip, route intraperitoneal; summary of the method: as §2
Mus musculus [5] = assay: Mice were inoculated intraperitoneally with L1210 leukemia cells and the change in body weight of the mice with the compound was evaluated at a dose of 800 mg/kg; type: functional; details: route intraperitoneal; summary of the method: as §1
Mus musculus [6] = assay: Mice were inoculated intraperitoneally with L1210 leukemia cells and the change in body weight of the mice with the compound was evaluated at a dose of 200 mg/kg; type: functional; details: route intraperitoneal; summary of the method: as §1
Mus musculus [7] = assay: Mice were inoculated intraperitoneally with L1210 leukemia cells and the change in body weight of the mice with the compound was evaluated at a dose of 400 mg/kg; type: functional; details: route intraperitoneal; summary of the method: as §1
Mus musculus [8] = assay: Mice were inoculated intraperitoneally with L1210 leukemia cells and the percentage ILS of the mice with the compound was evaluated at a dose of 800 mg/kg; type: functional; details: L1210, ip, route intraperitoneal; summary of the method: as §2
Mus musculus [9] = assay: Mice were inoculated intraperitoneally with L1210 leukemia cells and the median life span of the mice with the compound was evaluated at a dose of 50 mg/kg; type: functional; details: route intraperitoneal; summary of the method: as §2
Mus musculus [10] = assay: Mice were inoculated intraperitoneally with L1210 leukemia cells and the median life span of the mice with the compound was evaluated at a dose of 400 mg/kg; type: functional; details: route intraperitoneal; summary of the method: as §2
Mus musculus [11] = assay: Mice were inoculated intraperitoneally with L1210 leukemia cells and the median life span of the mice with the compound was evaluated at a dose of 100 mg/kg; type: functional; details: route intraperitoneal; summary of the method: as §2
Mus musculus [12] = assay: Mice were inoculated intraperitoneally with L1210 leukemia cells and the percentage ILS of the mice with the compound was evaluated at a dose of 400 mg/kg; type: functional; details: L1210, ip, route intraperitoneal; summary of the method: as §2
Mus musculus [13] = assay: Mice were inoculated intraperitoneally with L1210 leukemia cells and the change in body weight of the mice with the compound was evaluated at a dose of 100 mg/kg; type: functional; details: route intraperitoneal; summary of the method: as §1
Mus musculus [14] = assay: Mice were inoculated intraperitoneally with L1210 leukemia cells and the median life span of the mice with the compound was evaluated at a dose of 800 mg/kg; type: functional; details: route intraperitoneal; summary of the method: as §2
Mus musculus [15] = species: Mus musculus; assay: Compound was evaluated for the cytotoxicity to L1210 leukemia cells in culture at ~1.6-fold higher concentrations and expressed as ID50; type: functional; details: read-out: ID50 (the source's name)
Mus musculus [16] = assay: Mice were inoculated intraperitoneally with L1210 leukemia cells and the percentage ILS of the mice with the compound was evaluated at a dose of 100 mg/kg; type: functional; details: L1210, ip, route intraperitoneal; summary of the method: as §2
T-cells (human) = assay: Compound was evaluated for the cytotoxicity to T cells in the presence of 2'-deoxyguanosine and expressed as ED50
[17] = target: purine nucleoside phosphorylase (human) (UniProt P00491); assay: Compound was evaluated for the concentration which […] inosine phosphorolysis by human lymphoblast purine nucleoside phosphorylase and expressed as IC50
Mus musculus [18] = assay: Mice were inoculated intraperitoneally with L1210 leukemia cells and the median life span of the mice with the compound was evaluated at a dose of 25 mg/kg; type: functional; details: route intraperitoneal
Mus musculus [19] = assay: Mice were inoculated intraperitoneally with L1210 leukemia cells and the percentage ILS of the mice with the compound was evaluated at a dose of 25 mg/kg; type: functional; details: L1210, ip, route intraperitoneal
Mus musculus [20] = assay: Mice were inoculated intraperitoneally with L1210 leukemia cells and the change in body weight of the mice with the compound was evaluated at a dose of 25 mg/kg; type: functional; details: route intraperitoneal

Row | SMILES | Body weight change (Mus musculus [1]) [g] | ILS at 200 mg/kg (Mus musculus [2]) [%] | Median life span (Mus musculus [3]) [days] | ILS at 50 mg/kg (Mus musculus [4]) [%] | Body weight change (Mus musculus [5]) [g] | Body weight change (Mus musculus [6]) [g] | Body weight change (Mus musculus [7]) [g] | ILS at 800 mg/kg (Mus musculus [8]) [%] | Median life span (Mus musculus [9]) [days] | Median life span (Mus musculus [10]) [days] | Median life span (Mus musculus [11]) [days] | ILS at 400 mg/kg (Mus musculus [12]) [%] | Body weight change (Mus musculus [13]) [g] | Median life span (Mus musculus [14]) [days] | IC50 (Mus musculus [15]) [µM] | ILS at 100 mg/kg (Mus musculus [16]) [%] | also measured
1 | NC(=O)c1csc([C@@H]2O[C@H](COP(=O)(O)O)[C@@H](O)[C@H]2O)n1 | -0.6 | 159 | 21.5 | 36 | -3.6 | -1.4 | -2 | 96 | 11.3 | 15.2 | 15.5 | 83 | -1 | 16.3 | 3.2 | 86 | 
2 | N=C(N)c1csc([C@@H]2O[C@H](CO)[C@@H](O)[C@H]2O)n1 |  |  |  |  |  |  |  |  |  |  |  |  |  |  |  |  | EC50 (T-cells (human)): 77 µM; IC50 [17]: 300 µM
3 | NC(=O)c1csc([C@@H]2O[C@H](CO)[C@@H](O)[C@H]2O)n1 [TIAZOFURIN] | -2.1 | 103 | 16.5 | 66 | -4.4 | -2.9 | -3.9 | 85 | 13.5 | 16.2 | 14.8 | 100 | -2.5 | 15 | 1.9 | 82 | Median life span (Mus musculus [18]): 12.8 days; ILS at 25 mg/kg (Mus musculus [19]): 58%; Body weight change (Mus musculus [20]): -2.6 g
4 | NC(=O)c1csc([C@@H]2O[C@@H]3COP(=O)(O)O[C@H]3[C@H]2O)n1 | -1.1 | 52 | 17.7 | 14 |  | -1.9 | -3.1 |  | 13.3 | 18 | 14.3 | 55 | -0.6 |  |  | 23 | 
